Data taken from PubChem BioAssay AID561 (The Scripps Research Institute Molecular Screening Center, 2006).
Among all 65,000 compounds or so, about 280 (0.43%) were called active. Shown is part of a subset that was picked to be rich in actives. A number with no mark means an inactive call.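 Rule for the calls: active = inhibition above the mean of all tested compounds plus 3 SD (cut at about 52% in these data); inactive = the rest.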

target: Nuclear receptor ROR-alpha (Homo sapiens) (UniProt P35398); assay: inhibitors of orphan receptor RORA, primary screen, cell-based, luminescence (AID 561); details: CHO-K1 Gal4-RORA LBD luciferase reporter, at 10 µM, hits give high values;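 note: 0% = RORA-transfected cells with DMSO and 100% = mock-transfected cells lacking RORA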
Sequence (P35398 whole entry, looked up, the tested form may be a part): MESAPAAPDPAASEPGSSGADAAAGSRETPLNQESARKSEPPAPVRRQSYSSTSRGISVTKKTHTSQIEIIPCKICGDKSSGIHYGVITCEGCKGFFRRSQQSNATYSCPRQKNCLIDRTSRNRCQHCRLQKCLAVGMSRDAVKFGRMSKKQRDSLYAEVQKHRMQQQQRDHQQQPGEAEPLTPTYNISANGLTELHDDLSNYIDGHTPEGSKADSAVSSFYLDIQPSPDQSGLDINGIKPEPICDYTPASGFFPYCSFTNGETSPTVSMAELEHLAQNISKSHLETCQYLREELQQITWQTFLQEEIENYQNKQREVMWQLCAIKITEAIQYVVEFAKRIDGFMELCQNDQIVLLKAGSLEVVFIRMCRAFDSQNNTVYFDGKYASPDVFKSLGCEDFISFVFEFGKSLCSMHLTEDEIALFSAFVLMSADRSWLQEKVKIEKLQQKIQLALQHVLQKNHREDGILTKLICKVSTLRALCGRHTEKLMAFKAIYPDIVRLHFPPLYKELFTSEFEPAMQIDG
In short: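 Material: transiently transfected CHO-K1 cells, Gal4-DBD/human RORA-LBD fusion plus 5xGal4-luciferase reporter; doses: single concentration per compound, 10 µM final; incubation: 20 h at 37 °C; detection: luminescence from basal luciferase reporter expression; read-out: % inhibition of basal luciferase versus +RORA/-RORA DMSO controls; replication: tested once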

Compound | inhibition
Cc1ccc(CNC(=O)C2CCCN(S(C)(=O)=O)C2)cc1 (stereo not drawn) | -3.7%
O=C(CCC(=O)c1cccs1)NCc1ccccc1 | 2.2%
O=C(NCCN1CCOCC1)c1ccc2c(c1)ncn2C1CCCC1 | -3.7%
COc1ccccc1-c1cc(C(=O)N2CCCCC2)no1 | -56.5%
CC1CCC(NC(=O)c2ccc(N3CCCC3=O)cc2)CC1 (stereo not drawn) | -61.7%
Fc1ccc2[nH]c3c(N4CCN(Cc5ccc6c(c5)OCO6)CC4)ncnc3c2c1 | 86.3% (active)
CCN(CC)S(=O)(=O)c1cc(C(=O)Nc2ccccn2)ccc1C | -59.6%
Cn1nnc2cc(C(=O)NCCC3=CCCCC3)ccc21 | -18%
COc1ccc(OC)c(CN2C(=O)CCC2(C)C(=O)NC2CCCCCC2)c1 (stereo not drawn) | 5.2%
N#Cc1nc(Cc2ccccc2)oc1NCCc1ccccc1 | -54.1%
Cn1c(=NC(=O)c2ccco2)sc2cccc(F)c21 | -61.5%
O=C(Nc1ccon1)c1cccc(Cl)c1 | 2.2%
O=C(NCc1ccccc1)C1C(=O)N(Cc2ccccc2)C(=O)C1C1(O)CCCC1 (stereo not drawn) | 13%
Cc1ccc(-n2ncc3c2ncn2nc(-c4ccco4)nc32)c(C)c1 | -10.8%
CN1CCCC(OC(=O)COc2ccc(Br)cc2)C1 (stereo not drawn) | -27%
COc1ccc(-n2ncc3c(N4CCc5ccccc54)ncnc32)cc1 | -50.3%
Cn1c(=O)c2c(nc(N3CCCCCC3)n2CC(O)COc2ccc(Cl)cc2)n(C)c1=O (stereo not drawn) | -1%
Fc1c(F)c(C(F)(F)F)c(F)c(F)c1N1CCN(c2ccc3nnc(C(F)(F)F)n3n2)CC1 | 6.9%
CCC(=O)NC(=Nc1nc2ccccc2s1)NC(=O)CC | -48.7%
CCS(=O)(=O)n1nc(-c2ccc(OC)cc2)nc1SC | -52.4%
O=C(Nc1ccc2c(c1)OCO2)C1CC(c2c(F)cccc2Cl)=NO1 (stereo not drawn) | -2.1%
CCOc1cc(C(=O)N2CCc3cc(OC)c(OC)cc3C2)ccc1OC(F)F | 57.3% (active)
Cc1ccc(CCNC(=O)C2CCN(S(=O)(=O)N3CCCC3)CC2)cc1 | 2.2%
O=C(c1cc(-c2cccs2)on1)N1CCCCC1 | -63.4%
CC(=O)Nc1ccc(-c2cn3cccnc3n2)cc1 | -27%
O=C1c2ccccc2C(=O)N1c1ccccc1S(=O)C(F)(F)F (stereo not drawn) | -6.1%
COc1cc(C(=O)Nc2oc(-c3ccccc3)c(-c3ccccc3)c2C#N)cc(OC)c1OC | -14.1%
O=c1c2ccccc2oc2nc(C3CCCCC3)n(Cc3ccco3)c(=O)c12 | 2.7%
